Results taken from ChEMBL document CHEMBL4138104, “Indole carboxylic acid esters of melampomagnolide B are potent anticancer agents against both hematological and solid tumor cells” (Eur J Med Chem, 2017).

Columns and labels:
Type in all cases: functional
HT-29 = assay: Growth inhibition of human HT-29 cells incubated for 48 hrs by sulforhodamine B assay; conditions: HT-29, 48 h
Method in brief: (§1)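 NCI-60 screen. Compounds were dosed at five concentrations spanning 10^-4 to 10^-8 M for 48 h at 37 °C. Cells were TCA-fixed, stained with 0.4% SRB and read at 515 nm against time-zero and vehicle controls. GI50 is the concentration giving a 50% reduction in net protein increase.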

UACC-62 = assay: Growth inhibition of human UACC62 cells incubated for 48 hrs by sulforhodamine B assay; conditions: UACC-62, 48 h
Method in brief: (§2)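 NCI-60 screen run at NCI. Cells grown in RPMI medium with 5% FBS and 2 mM L-glutamine, plated at 5,000–40,000 cells/well, and preincubated 24 h at 37 °C. Time-zero plates were TCA-fixed. Compounds came from DMSO stocks and were tested at five concentrations from 10^-4 to 10^-8 M for 48 h. Cells were then TCA-fixed, stained with 0.4% SRB, and OD read at 515 nm. GI50 is the concentration giving a 50% reduction in net protein increase versus control.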

SNB-19 = assay: Growth inhibition of human SNB19 cells incubated for 48 hrs by sulforhodamine B assay; conditions: SNB-19, 48 h; method in brief: as §2
RXF 393 = assay: Growth inhibition of human RXF393 cells incubated for 48 hrs by sulforhodamine B assay; conditions: RXF 393, 48 h; method in brief: as §1
HL-60(TB) = assay: Growth inhibition of human HL-60(TB) cells incubated for 48 hrs by sulforhodamine B assay; conditions: HL-60, 48 h
Method in brief: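 Performed at NCI's 60-line screen. Cells grown in RPMI with 5% FBS and 2 mM L-glutamine, plated 5,000–40,000 cells/well and incubated 24 h at 37 °C before compound addition. DMSO stocks were diluted in medium with gentamicin, and five concentrations spanning 10^-4 to 10^-8 M were tested. Exposure was 48 h. Cells were fixed with TCA, stained with SRB, and read at 515 nm. GI50 taken from log dose-response curves as 50% reduction in net protein increase versus control.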

HCT-116 = assay: Growth inhibition of human HCT116 cells incubated for 48 hrs by sulforhodamine B assay; conditions: HCT-116, 48 h; method in brief: as §1
NCI-H460 = assay: Growth inhibition of human NCI-H460 cells incubated for 48 hrs by sulforhodamine B assay; conditions: NCI-H460, 48 h; method in brief: as §1
SK-OV-3 = assay: Growth inhibition of human SKOV3 cells incubated for 48 hrs by sulforhodamine B assay; conditions: SK-OV-3, 48 h; method in brief: as §1
A498 = assay: Growth inhibition of human A498 cells incubated for 48 hrs by sulforhodamine B assay; conditions: A498, 48 h; method in brief: as §1
Malme-3M = assay: Growth inhibition of human MALME-3M cells incubated for 48 hrs by sulforhodamine B assay; method in brief: as §1
CCRF-CEM = assay: Growth inhibition of human CCRF-CEM cells incubated for 48 hrs by sulforhodamine B assay; method in brief: as §1
SF-268 = assay: Growth inhibition of human SF268 cells incubated for 48 hrs by sulforhodamine B assay; conditions: SF-268, 48 h; method in brief: as §1
SF-295 = assay: Growth inhibition of human SF295 cells incubated for 48 hrs by sulforhodamine B assay; conditions: SF-295, 48 h; method in brief: as §1
A549 = assay: Growth inhibition of human A549/ATCC cells incubated for 48 hrs by sulforhodamine B assay; conditions: A549, 48 h; method in brief: as §1
KM12 = assay: Growth inhibition of human KM12 cells incubated for 48 hrs by sulforhodamine B assay; conditions: KM12, 48 h; method in brief: as §1
U-251 = assay: Growth inhibition of human U251 cells incubated for 48 hrs by sulforhodamine B assay; conditions: U-251, 48 h; method in brief: as §2
SW-620 = assay: Growth inhibition of human SW620 cells incubated for 48 hrs by sulforhodamine B assay; conditions: SW-620, 48 h; method in brief: as §2
NCI-H23 = assay: Growth inhibition of human NCI-H23 cells incubated for 48 hrs by sulforhodamine B assay; conditions: NCI-H23, 48 h; method in brief: as §1
NCI-H322M = assay: Growth inhibition of human NCI-H322M cells incubated for 48 hrs by sulforhodamine B assay; method in brief: as §1
MOLT-4 = assay: Growth inhibition of human MOLT4 cells incubated for 48 hrs by sulforhodamine B assay; conditions: MOLT-4, 48 h; method in brief: as §1
NCI-H226 = assay: Growth inhibition of human NCI-H226 cells incubated for 48 hrs by sulforhodamine B assay; conditions: NCI-H226, 48 h; method in brief: as §1
HOP-92 = assay: Growth inhibition of human HOP92 cells incubated for 48 hrs by sulforhodamine B assay; conditions: HOP-92, 48 h; method in brief: as §1
MCF7 = assay: Growth inhibition of human MCF7 cells incubated for 48 hrs by sulforhodamine B assay; conditions: MCF7, 48 h; method in brief: as §1
RPMI-8226 = assay: Growth inhibition of human RPMI8226 cells incubated for 48 hrs by sulforhodamine B assay; conditions: RPMI-8226, 48 h; method in brief: as §1
OVCAR-8 = assay: Growth inhibition of human OVCAR8 cells incubated for 48 hrs by sulforhodamine B assay; conditions: OVCAR-8, 48 h; method in brief: as §1
UACC-257 = assay: Growth inhibition of human UACC257 cells incubated for 48 hrs by sulforhodamine B assay; conditions: UACC-257, 48 h; method in brief: as §2
SK-MEL-28 = assay: Growth inhibition of human SK-MEL-28 cells incubated for 48 hrs by sulforhodamine B assay; conditions: SK-MEL-28, 48 h; method in brief: as §1
LOX IMVI = assay: Growth inhibition of human LOXIMVI cells incubated for 48 hrs by sulforhodamine B assay; method in brief: as §1
UO-31 = assay: Growth inhibition of human UO31 cells incubated for 48 hrs by sulforhodamine B assay; conditions: UO-31, 48 h; method in brief: as §2
[1] = Cytotoxicity against human M9-ENL1 cells assessed as reduction in cell viability by trypan blue staining-based assay
Method in brief: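 M9-ENL1 AML cells (MLL-ENL-transduced human blood cells) plated at 10^6 cells/mL in alpha-MEM with 5% human plasma, 20% FBS, SCF, IL-3, IL-7 and FLT3. Drug diluted from DMSO stock into PBS, final DMSO ≤0.5%. After 24 h exposure, dead cells assessed by trypan blue and by flow cytometry (Annexin V/PI or Annexin V/7-AAD). Viability normalized to vehicle; EC50 from dose-response curves; triplicate.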

NCI/ADR-RES = assay: Growth inhibition of human NCI/ADR-RES cells incubated for 48 hrs by sulforhodamine B assay; method in brief: as §1
OVCAR-5 = assay: Growth inhibition of human OVCAR5 cells incubated for 48 hrs by sulforhodamine B assay; conditions: OVCAR-5, 48 h; method in brief: as §1
HCT-15 = assay: Growth inhibition of human HCT15 cells incubated for 48 hrs by sulforhodamine B assay; conditions: HCT-15, 48 h; method in brief: as §1
SF-539 = assay: Growth inhibition of human SF539 cells incubated for 48 hrs by sulforhodamine B assay; conditions: SF-539, 48 h; method in brief: as §1
NCI-H522 = assay: Growth inhibition of human NCI-H522 cells incubated for 48 hrs by sulforhodamine B assay; conditions: NCI-H522, 48 h; method in brief: as §1
HCC 2998 = assay: Growth inhibition of human HCC2998 cells incubated for 48 hrs by sulforhodamine B assay; conditions: HCC 2998, 48 h; method in brief: as §1
SN12C = assay: Growth inhibition of human SN12C cells incubated for 48 hrs by sulforhodamine B assay; method in brief: as §1

Row | Structure (SMILES) | GI50 (HT-29) | GI50 (UACC-62) | GI50 (SNB-19) | GI50 (RXF 393) | GI50 (HL-60(TB)) | GI50 (HCT-116) | GI50 (NCI-H460) | GI50 (SK-OV-3) | GI50 (A498) | GI50 (Malme-3M) | GI50 (CCRF-CEM) | GI50 (SF-268) | GI50 (SF-295) | GI50 (A549) | GI50 (KM12) | GI50 (U-251) | GI50 (SW-620) | GI50 (NCI-H23) | GI50 (NCI-H322M) | GI50 (MOLT-4) | other results
1 | C=C1C(=O)O[C@@H]2[C@H]3O[C@]3(C)CC/C=C(/COC(=O)c3cc4cc(OC)ccc4[nH]3)CC[C@@H]12 | 0.35 µM | 1.38 µM | 1.57 µM | 1.14 µM | 0.32 µM | 0.42 µM | 1.83 µM | 4.9 µM | 1.63 µM | 1.61 µM | 0.34 µM | 1.66 µM | 2.42 µM | 1.66 µM | 1.54 µM | 1.6 µM | 0.64 µM | 1.49 µM | 1.88 µM | 1.32 µM | GI50 (NCI-H226): 1.57 µM; GI50 (HOP-92): 0.44 µM; GI50 (MCF7): 0.34 µM; GI50 (RPMI-8226): 0.5 µM; GI50 (OVCAR-8): 1.58 µM; GI50 (UACC-257): 1.61 µM; GI50 (SK-MEL-28): 1.23 µM; GI50 (LOX IMVI): 0.3 µM; GI50 (UO-31): 1.12 µM; EC50 [1]: 1.8 µM; GI50 (NCI/ADR-RES): 1.68 µM; GI50 (OVCAR-5): 1.77 µM; GI50 (HCT-15): 0.32 µM; GI50 (SF-539): 1.02 µM; GI50 (NCI-H522): 0.7 µM; GI50 (HCC 2998): 1.54 µM; GI50 (SN12C): 1.77 µM
2 | C=C1C(=O)O[C@@H]2[C@H]3O[C@]3(C)CC/C=C(/COC(=O)c3cc4cc(Cl)ccc4[nH]3)CC[C@@H]12 | 1.33 µM | 1.67 µM | 2.91 µM | 1.38 µM | 0.44 µM | 0.7 µM | 1.72 µM | 10.2 µM | 2.65 µM | 1.63 µM | 0.39 µM | 1.44 µM | 3.18 µM | 1.69 µM | 2.15 µM | 1.75 µM | 1.4 µM | 1.63 µM | 4 µM | 0.55 µM | GI50 (NCI-H226): 1.8 µM; GI50 (HOP-92): 1.25 µM; GI50 (MCF7): 0.86 µM; GI50 (RPMI-8226): 0.81 µM; GI50 (OVCAR-8): 1.34 µM; GI50 (UACC-257): 1.7 µM; GI50 (SK-MEL-28): 1.58 µM; GI50 (LOX IMVI): 0.81 µM; GI50 (UO-31): 1.21 µM; EC50 [1]: 3.8 µM; GI50 (NCI/ADR-RES): 1.45 µM; GI50 (OVCAR-5): 1.53 µM; GI50 (HCT-15): 1 µM; GI50 (SF-539): 1.44 µM; GI50 (NCI-H522): 1.59 µM; GI50 (HCC 2998): 1.4 µM; GI50 (SN12C): 1.7 µM
3 | C=C1C(=O)O[C@@H]2C3O[C@]3(C)CC/C=C(\C)CC[C@@H]12 (stereo partly specified) | 23.5 µM | 16.8 µM | 70.9 µM | 12.2 µM | 5.71 µM | 10.8 µM | 18.8 µM | 54.7 µM | 7.04 µM | 13.8 µM | 9.16 µM | 25.1 µM | 28.9 µM | 91.8 µM | 16.2 µM | 41.5 µM | 14.5 µM | 20.2 µM | 21.7 µM | 14.3 µM | GI50 (NCI-H226): 20.5 µM; GI50 (HOP-92): 13.5 µM; GI50 (MCF7): 16.4 µM; GI50 (RPMI-8226): 8.2 µM; GI50 (OVCAR-8): 17.1 µM; GI50 (UACC-257): 14.4 µM; GI50 (SK-MEL-28): 21 µM; GI50 (LOX IMVI): 8.24 µM; GI50 (UO-31): 41.9 µM; EC50 [1]: 5.5 µM; GI50 (NCI/ADR-RES): 15 µM; GI50 (OVCAR-5): 34.1 µM; GI50 (HCT-15): 10.2 µM; GI50 (SF-539): 18.9 µM; GI50 (NCI-H522): 5.47 µM; GI50 (HCC 2998): 24.1 µM; GI50 (SN12C): 22.8 µM
